For the experiment, the system named is H4. The experiment can be described thus: Compound is evaluated for the inhibition of [125I]T3 uptake by H4 rat hepatoma cells at 0.1 mM. Type of experiment: functional. The essentials: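 H4 rat hepatoma cells grown in DMEM/10% FCS at 37 °C, plated to confluence (2 × 10^6 cells/well), then held overnight in serum-free DMEM. Fresh medium with 10^-11 M [125I]T3 plus test substance (final 0.1 mM from DMSO/ethanol stock; solvent-matched controls), 2 min at 37 °C. Five PBS pH 7.4 washes, 0.1 M NaOH lysis, cell-associated radioactivity counted. Nondisplaceable uptake taken with 10^-5 M unlabeled T3. Percent inhibition vs control, ≥5 replicates.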
The term inhibition denotes the share of the control response that was lost under treatment. A low value points to little suppression. Regarding `O=C(O)c1ccccc1Nc1cccc(I)c1`, the inhibition at 100 µM worked out at 40%.

`COc1ccc(Nc2ccccc2C(=O)O)cc1C(F)(F)F` displayed an inhibition at 100 µM of 54%.

In the case of `O=C(O)c1ccccc1Nc1ccccc1Cl`, at 100 µM the inhibition was 44.6%.

The compound `O=C(O)c1ccccc1Nc1ccc(Cl)c(C(F)(F)F)c1` returned an inhibition at 100 µM of 51%.

Take `Cc1cccc(Nc2ccccc2C(=O)O)c1`: the inhibition at 100 µM was found to be 30%.

As to `O=C(O)c1ccccc1Nc1cccc(OC(F)(F)C(F)F)c1`, testing at 100 µM gave an inhibition of 57%.

As to `N#Cc1cccc(Nc2ccccc2C(=O)O)c1`, the inhibition at 100 µM came out at 11.6%.

Consider `O=C(O)c1ccccc1Nc1ccc(Cl)c(Cl)c1`, for which the inhibition at 100 µM came to 55.6%.

Consider `O=C(O)Cc1ccccc1Nc1c(Cl)cccc1Cl` [DICLOFENAC], for which the inhibition at 100 µM was found to be 38%.

Turning to `Cc1cccc(C)c1Nc1ccccc1C(=O)O`, testing at 100 µM gave an inhibition of 48%.

Compound `O=C(O)c1ccccc1Nc1cccc(Cl)c1Cl` [CLOFENAMIC ACID] yielded an inhibition at 100 µM of 56.6%.

With `O=C(O)c1ccccc1Nc1cccc(Br)c1`, the inhibition at 100 µM came to 48.1%.

Turning to `O=C(O)c1ccccc1Nc1cc(Cl)ccc1Cl`, the inhibition at 100 µM was 43.2%.

`Cc1cccc(Nc2ccccc2)c1C` came in with an inhibition at 100 µM of 35.4%.

The compound `O=C(O)c1ccccc1Nc1ccccc1` [FENAMIC ACID] yielded an inhibition at 100 µM of 28%.

On to `O=C(O)c1ccccc1Nc1c(Cl)cccc1Cl`, for which the inhibition at 100 µM amounted to 54.6%.

Take `O=C(O)c1ccccc1Nc1cccc(O)c1`: 100 µM produced 6.6% inhibition.

`Cc1cccc(Nc2ccccc2C(=O)O)c1C` [MEFENAMIC ACID]: the inhibition at 100 µM was found to be 60.9%.

Take `Cc1ccc(Cl)c(Nc2ccccc2C(=O)O)c1Cl` [MECLOFENAMIC ACID]: at 100 µM the inhibition was 74.2%.

Compound `O=C(O)c1ccccc1Nc1cccc(Cl)c1` returned an inhibition at 100 µM of 51.4%.

As to `O=C(O)c1ccccc1Nc1cc(Cl)cc(Cl)c1`, the inhibition at 100 µM is 60.6%.

In the case of `O=C(O)c1ccccc1Nc1cccc(C(F)(F)F)c1` [FLUFENAMIC ACID], the inhibition at 100 µM came to 64.4%.

`O=C(O)c1ccccc1Nc1cc(C(F)(F)F)cc(C(F)(F)F)c1` gave an inhibition at 100 µM of 39.5%.

`O=C(O)c1ccccc1Nc1cc(Br)cc(Br)c1` had an inhibition at 100 µM of 39.1%.

For the origin of these results see ChEMBL document CHEMBL1126658, “Thyroid hormone uptake by hepatocytes: structure-activity relationships of phenylanthranilic acids with inhibitory activity” (J Med Chem, 1993).
